Measured values published in publication PMC3585837 (Drugs in R&D, 2012).
“Also recorded” adds a separate entry of the source. Like-named read-outs stand apart in the source and are kept apart here. One block for each molecule: values may come before it.

Columns and labels:
[1] = tested on: spontaneously hypertensive rats; conditions: cited from earlier work
[2] = tested on: dogs; conditions: cited from earlier work
[3] = tested on: mice; conditions: cited from earlier work
[4] = Tolerability in the food-effect study; format: in vivo, human
Outline: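 Randomized two-period crossover in 12 healthy men (18–45 y, BMI 19–28 kg/m2). Each received a single 200 mg oral dose (four 50 mg capsules, 240 mL water) after a high-fat, high-calorie breakfast or a 10 h fast; washout ≥14 days; confined until 72 h post-dose. Adverse events monitored throughout, recording onset, offset, severity, relatedness, action and outcome. Vital signs, physical examination, hematology and biochemistry at each admission.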

[5] = cited from earlier work
[6] = tested on: rats; conditions: cited from earlier work
[7] = cited from earlier work; for Increase of the extent of systemic exposure with dose / Linearity of pharmacokinetics: once-daily 25-600 mg for 10 days
[8] = 200 mg single dose, fasting condition; cited from earlier work
[9] = tested on: normotensive Wistar-Kyotos rats; conditions: cited from earlier work
[10] = format: in vivo, human; conditions: for AUClast test/reference geometric means ratio (GMR) / AUC∞ test/reference geometric means ratio (GMR) / Cmax test/reference geometric means ratio (GMR): fed (test) vs fasting (reference), n = 12
[11] = tested on: Cynomolgus monkeys; conditions: cited from earlier work
[12] = tested on: male cardiomyopathic hamsters (Bio TO-2 dilated strain); conditions: male cardiomyopathic hamsters (Bio TO-2 dilated strain) with advanced congestive heart failure; cited from earlier work
[13] = tested on: dopamine or noradrenaline levels in the brain; conditions: in contrast to peripheral tissues; cited from earlier work
[14] = cited from earlier work; remark: listed apart in the source
[15] = tested on: dopamine-β-hydroxylase (DβH); conditions: cited from earlier work
[16] = first- and second-generation DβH inhibitors; cited from earlier work
[17] = tested on: dopamine-β-hydroxylase (DβH); conditions: cited from earlier work; remark: listed apart in the source
[18] = rat; cited from earlier work
[19] = 90% CI of GMR against the acceptance interval (80, 125)
[20] = first- and second-generation DβH inhibitors

Structure (SMILES): Cl.NCCc1c[nH]c(=S)n1[C@H]1COc2c(F)cc(F)cc2C1 [etamicastat, (R)-5-(2-aminoethyl)-1-(6,8-difluorochroman-3-yl)-1,3-dihydroimidazole-2-thione hydrochloride]
Heart rate [1]: did not affect | Systolic and diastolic blood pressure [1]: reduced | No observed adverse effect level [2]: 5 mg/kg/day | No observed adverse effect level [3]: 30 mg/kg/day | Intensity of TEAEs ([4]; both periods): mild to moderate | Serious adverse events or discontinuations due to adverse events ([4]; both periods): no serious adverse events or discontinuations due to adverse events | Total number of treatment-emergent adverse events ([4]; both periods, single oral etamicastat 200 mg): six | Abnormalities in vital signs, ECG or laboratory safety tests ([4]; during the study): no clinically significant abnormality; also recorded: No clinically relevant abnormalities | Number of TEAEs ([4]; fed period (abdominal pain, asthenia, headache, intercostal pain)): four | Proportion of subjects reporting treatment-emergent adverse events ([4]; of 12 subjects, single oral etamicastat 200 mg, both periods): 33.3% | Overall tolerability ([4]; single oral 200 mg, fasting and fed periods, healthy male subjects): well tolerated | Effect of NAT1 phenotype on pharmacokinetics [5]: no relevant effect | No observed adverse effect level [6]: 30 mg/kg/day | Increase of the extent of systemic exposure with dose [7]: approximately dose-proportional | Linearity of pharmacokinetics [7]: linear pharmacokinetics | Etamicastat dose recovered in urine in the form of etamicastat and BIA 5-961 ([7]; once-daily dosing): Approximately 40% | Time to attain steady-state plasma concentrations ([7]; once-daily dosing): up to 9 days | Tolerability ([7]; orally, doses up to 600mg once daily for 10 days, male healthy volunteers): appears to be well tolerated | AUClast, arithmetic mean [8]: 2026 ng·h/mL | AUC∞, arithmetic mean [8]: 2230 ng·h/mL | Cmax, arithmetic mean [8]: 202 ng/mL | t1/2, arithmetic mean [8]: 19.8 h | Heart rate ([9]; Wistar-Kyotos rats): did not affect | Systolic and diastolic blood pressure ([9]; normotensive Wistar-Kyotos rats): no changes | Bioequivalence fed vs fasting for Cmax [10, 19]: did not fit the claim of bioequivalence; also recorded: does not fit the claim of bioequivalence | Bioequivalence fed vs fasting for extent of exposure (AUClast and AUC∞) [10, 19]: fulfilled the claim of bioequivalence; also recorded: remained within the acceptance interval; also recorded: remained unchanged | AUClast test/reference geometric means ratio (GMR) ([10]; single oral etamicastat 200 mg): 93.59% | AUC∞ test/reference geometric means ratio (GMR) ([10]; single oral etamicastat 200 mg): 96.47% | Cmax test/reference geometric means ratio (GMR) ([10]; single oral etamicastat 200 mg): 72.27% | Effect of food on tmax ([10]; fed vs fasting, Wilcoxon signed rank test): prolonged; also recorded: significantly delayed; also recorded: significantly increased | Decrease of Cmax as a result of food intake ([10]; fed vs fasting, single oral etamicastat 200 mg): 28% | No observed adverse effect level [11]: 20 mg/kg/day | Survival rates [12]: increased survival rates | Effect on dopamine or noradrenaline levels in the brain [13]: does not affect

Structure (SMILES): NCc1c[nH]c(=S)n1[C@H]1CCc2c(F)cc(F)cc2C1 [nepicastat]
Crossing of the blood-brain barrier [14]: cross the blood-brain barrier | Potency as DβH inhibitor ([15]; third-generation DβH inhibitor, compared with first and second generation): much greater potency

Structure (SMILES): CCN(CC)C(=S)S [diethyldithiocarbamate]
Potency as DβH inhibitor [15, 20]: low potency | Selectivity for DβH [15, 20]: poor selectivity | Side effects [16]: toxic side effects

AUClast test/reference geometric means ratio (GMR) ([10]; single oral etamicastat 200 mg): 79.41% | AUC∞ test/reference geometric means ratio (GMR) ([10]; single oral etamicastat 200 mg): 83.47% | Cmax test/reference geometric means ratio (GMR) ([10]; single oral etamicastat 200 mg): 62.42%
Structure (SMILES): CC(=O)NCCc1c[nH]c(=S)n1[C@H]1COc2c(F)cc(F)cc2C1 [BIA 5-961]
AUC in NAT2 rapid acetylators compared with poor acetylators [5]: markedly higher | Increase of the extent of systemic exposure with dose [7]: approximately dose-proportional | Linearity of pharmacokinetics [7]: linear pharmacokinetics | Activity of the metabolite [17]: inactive | Effect of food on AUC∞, AUClast and Cmax (systemic exposure) of the metabolite ([10]; etamicastat 200 mg administered in the presence of food vs fasting): significant decrease; also recorded: decreased | Occurrence as metabolite of etamicastat [18]: major metabolic pathway

Structure (SMILES): CCN(CC)C(=S)SSC(=S)N(CC)CC [disulfiram]
Potency as DβH inhibitor [15, 20]: low potency | Selectivity for DβH [15, 20]: poor selectivity | Side effects [16]: toxic side effects

Structure (SMILES): CCCCc1ccc(C(=O)O)nc1 [fusaric acid]
Potency as DβH inhibitor [15, 20]: low potency | Selectivity for DβH [15, 20]: poor selectivity | Side effects [16]: toxic side effects
